Where two headings read alike, the source gives them in different places.
Experiments:
[1] = system: patients with recurrent EOC or BC; assay: Phase 1b 3+3 dose escalation: DLTs, MTD and RP2D; assay type: in vivo, human
In short: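 Classic 3+3 design with continuous 28-day cycles: oral alpelisib q.d. plus olaparib tablets b.i.d. Levels were 250/100 mg, 250/200 mg, 300/200 mg and 200/200 mg. Escalation followed 0/3 or 1/6 DLTs in cycle 1, graded by CTCAE v4.03. DLTs were prespecified grade ≥3 treatment-related toxicities. Monitoring was weekly in cycles 1–2, then day 1 of each cycle. Six EOC patients were then expanded at the MTD.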

[2] = Pharmacokinetics: steady state Cmax of alpelisib and olaparib; assay type: in vivo, human; details: combination; for Effect of the other drug's dosing on Cmax: dose levels 0-3; for Steady state Cmax compared with monotherapy: day 8, 2 hours post dosing
In short: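 Blood sampled for alpelisib and olaparib levels on cycle 1 day 1 (time 0) and on days 8 and 15 at 0, 1, 2, 4 and 8 h after dosing both agents. Patients took oral alpelisib once daily and olaparib tablets twice daily, continuously on 28-day cycles, at alpelisib 200–300 mg with olaparib 100–200 mg.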

[3] = system: EOCs that are gBRCAwt but HRD positive and platinum resistant; details: gBRCAwt but HRD positive and platinum resistant EOC; QUADRA study; cited from earlier work
EOC patients = details: cited from earlier work
patients = details: olaparib monotherapy, SOLO1 study; cited from earlier work

SMILES	MTD and RP2D, alpelisib dose ([1]; orally once daily, combined with olaparib 200 mg twice daily)	Dose proportionality of drug exposure [2]	Effect of the other drug's dosing on Cmax [2]	Steady state Cmax compared with monotherapy [2]	Response to monotherapy [3]	Objective response rate expected from monotherapy (EOC patients; BRCAwt, platinum-resistant ovarian carcinomas, no ref given)	ORR as monotherapy (EOC patients; gBRCAwt / BRCAwt platinum resistant patients)	Expected response rate of monotherapy (EOC patients; platinum resistant gBRCAmut EOC)	Expected response rate of monotherapy (EOC patients; platinum resistant gBRCAwt EOC)	Expected response rate of monotherapy (EOC patients; platinum sensitive gBRCAmut EOC)	Expected response rate of monotherapy (EOC patients; platinum sensitive gBRCAwt EOC)	MTD and RP2D, olaparib dose ([1]; orally twice daily (tablet), combined with alpelisib 200 mg once daily)	Fatigue, share of patients (patients)	Nausea, share of patients (patients)	Vomiting, share of patients (patients)
Cc1nc(NC(=O)N2CCC[C@H]2C(N)=O)sc1-c1ccnc(C(C)(C)C(F)(F)F)c1 [alpelisib]	200 mg	increasing proportionally with increasing dose	unaffected by olaparib dosing	comparable to values when testing these agents as monotherapy	–	–	–	–	–	–	–	–	–	–	–
NC(=O)c1cccc2cn(-c3ccc([C@@H]4CCCNC4)cc3)nc12 [niraparib]	–	–	–	–	10%	–	–	–	–	–	–	–	–	–	–
O=C(c1cc(Cc2n[nH]c(=O)c3ccccc23)ccc1F)N1CCN(C(=O)C2CC2)CC1 [olaparib]	–	increasing proportionally with increasing dose	unaffected by alpelisib dosing	comparable to values when testing these agents as monotherapy	–	4–5%	~ 5%	28%	~ 5%	≥ 60%	50%	200 mg	63%	77%	40%
